# RGS4 act: RGS4 potentiators or activators, primary screen, cell-based, HEK293 M3R inducible RGS4, calcium flux; carbachol calcium flux Fluo4; stronger effect = lower value; hit rate 0.92% among 310,000; B-score at 10 µM; AID 463111, 2010;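 active means B-score of the integrated calcium signal more than 4 SD below the library mean, with starting fluorescence not abnormally high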;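 further: negative B-score means reduced calcium response which marks RGS4 activation or potentiation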
#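 Material: M3R-expressing HEK293 line, RGS4 induced by doxycycline | Schedule: Overnight RGS4 induction, 30 min dye load 37 °C, 20 min compound RT | Measured by: Fluo4 fluorescence kinetic imaging of calcium | Read-out: Integrated calcium ratio converted to B score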
# MrgX1 ag: agonists of human MrgX1 receptor, primary screen, HEK293 cells, Fluo-4 calcium flux. Fluo-4 calcium fluorescence, agonist mode; stronger effect = higher value. B-score at 10 µM. hit rate 0.44% among 310,000. AID 588627, 2011;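 active means calcium response B-score plate-corrected fluorescence ratio at least 3 library SD, with starting fluorescence B-score inside 5 SD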
# Target sequence (Q96LB2 whole entry, looked up): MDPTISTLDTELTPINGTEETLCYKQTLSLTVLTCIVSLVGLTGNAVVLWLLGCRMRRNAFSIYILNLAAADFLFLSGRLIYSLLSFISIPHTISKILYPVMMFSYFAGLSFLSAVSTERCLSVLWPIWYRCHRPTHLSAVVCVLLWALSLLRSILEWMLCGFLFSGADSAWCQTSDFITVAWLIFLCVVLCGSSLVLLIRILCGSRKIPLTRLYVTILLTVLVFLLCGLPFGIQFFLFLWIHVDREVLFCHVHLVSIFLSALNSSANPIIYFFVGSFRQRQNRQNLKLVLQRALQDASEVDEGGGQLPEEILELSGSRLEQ
#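 Test system: HEK293 cells stably expressing human MrgX1 receptor; amount: 15,000 cells per well; doses: compound delivered in addition one of three; times: overnight plating before 1 h dye loading; detection: Fluo-4 NW calcium-flux fluorescence, kinetic read; read-out basis: B-scored fluorescence response ratio; controls: positive and negative controls per plate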
# MrgX1 antag: antagonists of human MrgX1 receptor, primary screen, HEK293 cells, Fluo-4 calcium flux; BAM8-22 antagonism; stronger effect = lower value; B-score at 10 µM; hit rate 1.3% among 310,000; AID 588676, 2011;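 active means calcium-response B-score plate-corrected more than 3 library SD below zero, starting fluorescence within 5 deviations, no agonist response on first addition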;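 further: peak minus trough fluorescence over baseline after final BAM8-22 challenge near maximal dose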
# RGS4 inh: RGS4 inhibitors, primary screen, cell-based, HEK293 M3R inducible RGS4, calcium flux | B-score at 10 µM | Fluo-4 calcium flux; stronger effect = higher value; triggered by carbachol at its EC20 | hit rate 0.45% among 310,000 | Regulator of G-protein signaling 4 (Homo sapiens), P49798 | AID 463165, 2010;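 active means B-score, a plate-corrected calcium signal, over three deviations above library mean, with baseline fluorescence within five deviations of library mean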;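 further: RGS4 expression induced by doxycycline in cells with stable M3 receptor; B-score is computed from the integrated fluorescence ratio over baseline after carbachol; higher B-score means a larger calcium signal and so more RGS4 inhibition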
# Target sequence (P49798 whole entry, looked up): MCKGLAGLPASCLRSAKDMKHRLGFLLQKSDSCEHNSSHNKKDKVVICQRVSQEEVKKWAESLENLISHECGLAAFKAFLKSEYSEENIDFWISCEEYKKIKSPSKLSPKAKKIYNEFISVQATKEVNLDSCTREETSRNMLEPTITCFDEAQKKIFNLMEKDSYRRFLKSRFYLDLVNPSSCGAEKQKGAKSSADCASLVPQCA
# MrgX1 allo act: positive allosteric modulators of MrgX1, primary screen, HEK293 cells, Fluo-4 calcium flux | hit rate 0.63% among 310,000 | Mas-related G-protein coupled receptor member X1 (Homo sapiens), Q96LB2 | FDSS; stronger effect = higher value | AID 588675, 2011 | B-score at 10 µM;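 active means plate-corrected calcium response at least 3 library SD above typical, normal starting fluorescence, not activating the receptor alone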;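 further: compound read alongside a low EC10 to EC30 dose of BAM8-22 agonist; peak minus trough fluorescence over baseline measured at the second addition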
# Cl transport mod: KCC2 cotransporter modulators, thallium flux, primary screen, cell-based, HEK293 KCC2, FluoZin-2 fluorescence, MLSMR. Solute carrier family 12 member 5 (Homo sapiens), Q9H2X9. KCC2 cells, thallium flux FluoZin-2 fluorescence. B-score of Tl+ flux slope (higher = more flux/activation; lower = inhibition) at 10 µM. hit rate 2.2% among 190,000. AID 1456, 2008;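 active means thallium flux slope and its plate-corrected score both differing from the plate sample mean at a set confidence after two filtering rounds, in either direction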;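 further: slope of fluorescence scaled to starting intensity during 10 to 20 s after thallium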
# KCC2 secondary: KCC2 modulators in sodium-free buffer, confirmation, cell-based, HEK293 KCC2, thallium flux, secondary assay. FluoZin2 fluorescence; stronger effect = higher value. AID 1713, 2009. shares compounds with Cl transport mod. hit rate 15% among 3,700. normalised thallium flux (F/F0 slope) at 10 µM;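 active means thallium flux slope above the same plate's solvent-only control mean plus 3 SD; inconclusive means the two replicate wells disagree; inactive means no significant difference from solvent-only control wells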
# KCC2 bumet counter: thallium flux persisting under bumetanide in KCC2 cells, confirmation, counter-screen for KCC2 modulator project, cell-based, HEK293 KCC2, FluoZin2, secondary assay 3; shares compounds with Cl transport mod; HEK293-KCC2 + bumetanide/ouabain; stronger effect = higher value; normalized thallium flux at 10 µM; hit rate 49% among 3,700; AID 1714, 2009;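 active means thallium entry rate above the same plate's blocked-transporter control wells by more than 3 SD; inconclusive means the two repeat wells disagree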;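 further: raw slope of fluorescence over initial fluorescence between 10 and 20 s after thallium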
# KCC2 secondary2: KCC2 modulators without ouabain present, confirmation, cell-based, HEK293 KCC2, thallium flux, FluoZin2, secondary assay 2. shares compounds with Cl transport mod. hit rate 23% among 3,700. thallium flux FluoZin2 fluorescence; actives lie on both sides; F/F0 rise rate, 10–20 s post-thallium. normalized thallium flux at 10 µM. AID 1715, 2009;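 active means thallium flux slope more than 3 SD above or below the plate's solvent-only control mean, mostly below; inconclusive means the two repeat wells disagreed; inactive means no significant shift from solvent-only controls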;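 further: raw slope with 0.1% DMSO as baseline and bumetanide as block control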
# HEK counter1: thallium flux modulation in parental HEK cells, confirmation, counter-screen for KCC2 modulator project, cell-based, counterscreen 1 | shares compounds with Cl transport mod | HEK293 parental cells, thallium flux FluoZin2, ouabain; baseline-ratio fluorescence slope, 10–20 s after thallium | thallium flux rate (normalised fluorescence) at 10 µM | hit rate 46% among 3,700;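 active means thallium flux rate significantly above the same plate's solvent-only control wells, beyond their mean plus 3 SD; inconclusive means the two replicate wells gave conflicting results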
# KCC2 retest ouab: KCC2 inhibitors and activators, ouabain retest, confirmation, HEK-KCC2 cells; shares compounds with Cl transport mod; HEK293-KCC2, thallium flux FluoZin2 fluorescence; bidirectional: low = inhibitor, high = activator; raw Tl+ flux slope (below DMSO = inhibition, above = activation) at 10 µM; hit rate 48% among 3,700; AID 1717, 2009;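 active means thallium flux slope beyond 3 SD from same-plate DMSO control mean in most replicates, usually higher, sometimes lower; inconclusive means repeat tests gave conflicting results; inactive means no significant difference from controls in most replicates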;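 further: slope of initial-normalized fluorescence between seconds 10 and 20 after thallium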
# HEK293 Tl flux2: native HEK Tl+ uptake effects, second counter-screen – HEK cells, counterscreen 2, counter-screen for KCC2 modulator project, confirmation. shares compounds with Cl transport mod. HEK293 parental, thallium flux FluoZin-2 fluorescence slope. thallium flux slope at 10 µM. hit rate 33% among 3,700. AID 1718, 2009;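 active means thallium flux slope above the same plate's solvent-control mean plus 3 SD in both duplicate wells; inconclusive means duplicate wells that disagreed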;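 further: run without ouabain in cells lacking the KCC2 cotransporter; slope of fluorescence scaled to its starting value between 10 and 20 s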
# Numbers without * were called inactive; i = inactive; ? = inconclusive; . = no result shown. In the library only some 4.7% were active in any assay of this set; here they are far more common.
SMILES,RGS4 act,MrgX1 ag,MrgX1 antag,RGS4 inh,MrgX1 allo act,Cl transport mod,KCC2 secondary,KCC2 bumet counter,KCC2 secondary2,HEK counter1,KCC2 retest ouab,HEK293 Tl flux2
Cc1cc(C)cc(OCC(=O)NNC(=O)c2cc3ccccc3o2)c1,i,i,i,i,i,31*,0.019*,0.1*,0.033,0.034*,0.059*,0.015*
COCCN1C(=O)/C(=C/c2ccc(OCc3ccc(C(=O)O)cc3)c(OC)c2)SC1=Nc1ccccc1,i,i,i,i,i,-5.7*,0.0074,0.0051,0.022*,0.0066,0.013*,0.0094
COC(=O)c1c(C)[nH]c(C(=O)OCC(=O)N(CC(C)C)c2c(N)n(Cc3ccccc3)c(=O)[nH]c2=O)c1C,i,i,i,i,i,.,.,.,.,.,.,.
CC1CCCC/C1=N\NC(=S)Nc1ccccc1 (configuration not stated),i,i,i,i,i,9.5*,0.013*,0.053*,0.035,0.019*,0.048*,0.013*
CCCCC(=O)Nc1nn(CCC)c2nc3ccccc3cc12,i,i,i,i,i,-3.8*,0.0094,0.0067,0.029,0.0073,0.043,0.01
COc1cc(C(=O)Nc2nnc(CC(=O)NCc3ccccc3)s2)cc(OC)c1OC,i,i,i,i,i,.,.,.,.,.,.,.
CC/C(=N\NC(=S)Nc1cccc(C)c1)c1ccccc1,i,i,i,i,i,34*,0.021*,0.1*,0.038,?,0.067*,0.028*
S=c1[nH]nc(Cc2cccc3ccccc23)o1,i,i,i,i,i,-8*,0.0059,0.0052,0.015*,0.0077,?,0.01
Cc1ccc(N/N=C/c2c(C)c(C#N)c(=O)n(C)c2O)cc1C,i,.,.,i,.,-3.9*,0.01,0.0065,0.035,?,0.019,0.011
O=C(NC(=S)NCCC1=CCCCC1)c1ccc(Br)o1,i,i,i,i,i,59*,?,0.066*,0.075*,0.077*,0.077*,0.07*
O=C(CSc1nnnn1Cc1ccccc1)Nc1ccc2c(c1)OCCO2,i,i,i,i,i,-5.1*,0.0064,0.005,?,0.0072,?,0.011
Cc1cc(C)cc(NC(=S)N=Nc2c(O)n(C)c3ccc(S(=O)(=O)N4CCOCC4)cc23)c1,i,i,i,i,i,6.7*,0.0068,0.018*,?,0.025*,0.027*,0.017*
O=C1C2CCCN2C(c2ccccc2F)N1c1cccc(Cl)c1 (configuration not stated),i,i,i,i,i,-3.7*,0.0073,?,0.031,?,0.02,0.012
O=C(Nc1ccccc1C(=O)O)c1cccc(S(=O)(=O)Nc2ccc(Br)cc2)c1,i,i,i,i,i,.,.,.,.,.,.,.
COc1ccc2nc(SCC(=O)Nc3ccc4c(c3)OCCO4)[nH]c2c1,i,i,i,i,i,-2.5*,0.0072,0.0048,0.03,0.0073,0.02,0.011
CCc1cccc(CC)c1NC(=S)NCCc1ccc(O)c(O)c1,i,i,i,i,i,-0.018,.,.,.,.,.,.
Cc1ccccc1Cn1nc(C)c(NC(=O)c2noc3c2CCc2ccccc2-3)c1C,i,i,i,i,i,-3.8*,0.0085,0.0068,0.033,0.0081,0.019,0.011
c1ccc2sc(SCSc3nc4ccccc4s3)nc2c1,i,i,i,i,i,2.1,.,.,.,.,.,.
O=C1/C(=C/c2ccccc2O)SC(=S)N1Cc1cccnc1,i,i,i,i,i,10*,0.0062,0.017*,?,0.025*,0.027*,0.023*
CCOc1ccc2nc(NC(=S)N(C)C)sc2c1,i,i,i,i,i,.,0.018*,0.13*,0.033,0.047*,0.057*,0.02*
CCCc1cc(=O)[nH]c(SCC(=O)c2ccc3c(c2)NC(=O)CO3)n1,i,i,i,i,i,11*,0.016,0.0041,0.029,0.0074,0.017,0.0095
Cc1ccc(-n2c(C)nn(Cc3ccc([N+](=O)[O-])cc3)c2=O)cc1,i,i,i,i,i,0.6,.,.,.,.,.,.
COc1cccc(NC(=O)C(NCCc2ccc(S(N)(=O)=O)cc2)c2ccccc2)c1 (configuration not stated),i,i,i,i,i,.,.,.,.,.,.,.
